In the array DNA melting data of Ke et al. (doi:10.1101/2024.01.08.574731):

How the values were obtained:
[1] = folding enthalpy; higher = less favourable; fluorescence melt of hairpins on a sequencing array, two-state fit; details: sodium 0.088 M
Method in brief: (§1)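 With Cy3 and quencher oligos annealed, library hairpins on a sequenced MiSeq flow cell were imaged for Cy3 fluorescence in 50 mM Na-HEPES pH 8.0, 25 mM NaCl, in 2.5 °C steps up to 60 °C. Melting temperature and folding enthalpy were derived from bootstrapped two-state fits of signals normalised to pre-quench Cy3 and to control constructs. Four replicates were combined by inverse variance, with fitted temperatures raised by 9.35 °C to match UV melts.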

[2] = melting temperature; fluorescence melt of hairpins on a sequencing array, two-state fit, raised by 9.35 °C to match UV melts; details: sodium 0.088 M
Method in brief: as §1

**Q.** What does the source list for CTTCAGAAATGAAG (((((....)))))?
**A.** folding enthalpy [1]: -11.5 kcal/mol; Tm [2]: 36 °C

**Q.** Which results are given for GCCTCTCGAAAGAGCGGC (((.(((....))).)))?
**A.** folding enthalpy [1]: -37 kcal/mol; Tm [2]: 53.4 °C

**Q.** What does the source list for GCTAAGCGAAAGCTCTGC ((..(((....)))..))?
**A.** folding enthalpy [1]: -15.8 kcal/mol; Tm [2]: 31.4 °C

**Q.** With GTCCGCGGAAACGTGGGC (.((.((....)).)).) as the sequence, how does the folding enthalpy [1] read?
**A.** -26.5 kcal/mol

**Q.** And the Tm [2]?
**A.** 53 °C

**Q.** Which folding enthalpy [1] does the source give for GCAAGCGGAAACGCTTAC (.(((((....))))).) here?
**A.** -13.4 kcal/mol

**Q.** What about the Tm [2] of the same sequence?
**A.** 41.2 °C

**Q.** For GTCGACGAAAGTCGTGAC ((((((....)))..))), which folding enthalpy [1] is on record?
**A.** -10 kcal/mol

**Q.** And the Tm [2]?
**A.** 43.6 °C

**Q.** For GCAGCCGAAAGGCCGTGC ((((((....)))..))), which folding enthalpy [1] is on record?
**A.** -13.3 kcal/mol

**Q.** What about the Tm [2] of the same sequence?
**A.** 41.9 °C

**Q.** What does the source list for GCAGCGCGAAAGCGGGGC ((..(((....)))..))?
**A.** folding enthalpy [1]: -28 kcal/mol; Tm [2]: 67.2 °C

**Q.** For GTTTCGGGAAACCAAAAC ((((.((....)).)))), which folding enthalpy [1] is on record?
**A.** -19.6 kcal/mol

**Q.** What about the Tm [2] of the same sequence?
**A.** 35.1 °C

**Q.** Which results are given for GACGAAGGAAACTTTGTC (((.(((....))).)))?
**A.** folding enthalpy [1]: -28.3 kcal/mol; Tm [2]: 41.6 °C

**Q.** With GGTGTACGAAAGTAACC (((.(((....)))))) as the sequence, how does the folding enthalpy [1] read?
**A.** -24.5 kcal/mol

**Q.** What about the Tm [2] of the same sequence?
**A.** 47.8 °C

**Q.** Which folding enthalpy [1] does the source give for GCTGTGCGAAAGCAAAGC (((.(((....))).))) here?
**A.** -42.2 kcal/mol

**Q.** What about the Tm [2] of the same sequence?
**A.** 55.7 °C

**Q.** For GGAACCGAAAGGTTCTCC ((((((....)))..))), which folding enthalpy [1] is on record?
**A.** -10.8 kcal/mol

**Q.** What about the Tm [2] of the same sequence?
**A.** 51.9 °C

**Q.** For GCGAACCTCGC ((((...)))), which folding enthalpy [1] is on record?
**A.** -17.7 kcal/mol

**Q.** What about the Tm [2] of the same sequence?
**A.** 46 °C

**Q.** Which folding enthalpy [1] does the source give for GCAACCGAAAGGTCATGC ((((((....)))..))) here?
**A.** -13 kcal/mol

**Q.** And the Tm [2]?
**A.** 32.3 °C

**Q.** For GACGTTGGAAACAACGTC (((((((....))))))), which folding enthalpy [1] is on record?
**A.** -39.1 kcal/mol

**Q.** What about the Tm [2] of the same sequence?
**A.** 68 °C

**Q.** With GGCGGAGGAAACTTCGCC ((((.((....)).)))) as the sequence, how does the folding enthalpy [1] read?
**A.** -49.2 kcal/mol

**Q.** What about the Tm [2] of the same sequence?
**A.** 59 °C

**Q.** What does the source list for GTGTTGGGAAACCGATAC ((.(.((....)).).))?
**A.** folding enthalpy [1]: -18.3 kcal/mol; Tm [2]: 33.3 °C

**Q.** With GTCATCGGAAACGACGAC (((.(((....))).))) as the sequence, how does the folding enthalpy [1] read?
**A.** -29.7 kcal/mol

**Q.** What about the Tm [2] of the same sequence?
**A.** 43.2 °C

**Q.** Which results are given for GAATTCGGAAACGGATTC ((((.((....)).))))?
**A.** folding enthalpy [1]: -36.2 kcal/mol; Tm [2]: 45.4 °C

**Q.** With GGTGACGAAAGTCTAACC ((((((....)))..))) as the sequence, how does the folding enthalpy [1] read?
**A.** -18.2 kcal/mol

**Q.** And the Tm [2]?
**A.** 42.2 °C

**Q.** Which folding enthalpy [1] does the source give for GACCACGAAAGTGCGTC ((((((....))).))) here?
**A.** -22.8 kcal/mol

**Q.** And the Tm [2]?
**A.** 53.7 °C

**Q.** For GCGGGATCGAAAGATCGC (((..(((....)))))), which folding enthalpy [1] is on record?
**A.** -13.8 kcal/mol

**Q.** What about the Tm [2] of the same sequence?
**A.** 51 °C

**Q.** Which results are given for GGGCTGGCGAAAGCCCCC (((..(((....))))))?
**A.** folding enthalpy [1]: -12.9 kcal/mol; Tm [2]: 52.1 °C

**Q.** Which results are given for GTATATCGAAAGATCTAC (((.(((....))).)))?
**A.** folding enthalpy [1]: -19.5 kcal/mol; Tm [2]: 31.8 °C

**Q.** With TTAACGAAAGTTAA (((((....))))) as the sequence, how does the folding enthalpy [1] read?
**A.** -14 kcal/mol

**Q.** And the Tm [2]?
**A.** 41.1 °C

**Q.** Which results are given for GATCAAATTCTTGATC ((((((....))))))?
**A.** folding enthalpy [1]: -32.6 kcal/mol; Tm [2]: 41.4 °C

**Q.** For GACTGTGGAAACATGGTC (((..((....))..))), which folding enthalpy [1] is on record?
**A.** -28.7 kcal/mol

**Q.** What about the Tm [2] of the same sequence?
**A.** 37.9 °C

**Q.** What does the source list for GCTTCGAAAGAAGC (((((....)))))?
**A.** folding enthalpy [1]: -26.6 kcal/mol; Tm [2]: 66.8 °C

**Q.** With GTGCTCGAAAGAGACAC ((((((....))).))) as the sequence, how does the folding enthalpy [1] read?
**A.** -22.4 kcal/mol

**Q.** What about the Tm [2] of the same sequence?
**A.** 47.3 °C

**Q.** Which results are given for GGCCGCGAAAGCGTGGCC ((((((....)))..)))?
**A.** folding enthalpy [1]: -22.8 kcal/mol; Tm [2]: 69.2 °C

**Q.** Which folding enthalpy [1] does the source give for GATGAGGGAAACCTCACC (.(((((....))))).) here?
**A.** -15.7 kcal/mol

**Q.** What about the Tm [2] of the same sequence?
**A.** 35.5 °C

**Q.** For GTGCGGGGAAACCCGCGC (.(((((....))))).), which folding enthalpy [1] is on record?
**A.** -16.1 kcal/mol

**Q.** What about the Tm [2] of the same sequence?
**A.** 67.2 °C

**Q.** For GAGGGACGAAAGTCGCTC (((.(((....))).))), which folding enthalpy [1] is on record?
**A.** -34.3 kcal/mol

**Q.** What about the Tm [2] of the same sequence?
**A.** 65.6 °C

**Q.** What does the source list for GGGCTCGAAAGAGAGCCC ((((((....)))..)))?
**A.** folding enthalpy [1]: -35.3 kcal/mol; Tm [2]: 66.2 °C

**Q.** Which folding enthalpy [1] does the source give for GGCAGCGAAAGCTGCGCC ((((((....)))..))) here?
**A.** -6.68 kcal/mol

**Q.** What about the Tm [2] of the same sequence?
**A.** 65.7 °C

**Q.** Which folding enthalpy [1] does the source give for GAGTCCCGAAAGGGCCTC (((.(((....))).))) here?
**A.** -26.6 kcal/mol

**Q.** What about the Tm [2] of the same sequence?
**A.** 52.4 °C

**Q.** What does the source list for GATCAAACAGTTGATC ((((((....))))))?
**A.** folding enthalpy [1]: -25.8 kcal/mol; Tm [2]: 38.5 °C
